{"source": "ChEMBL document CHEMBL1649518", "about": "“Safety and outcomes of open-label deferasirox iron chelation therapy for mucormycosis” (Antimicrob Agents Chemother, 2009)", "assay_type_in_all_cases": "organism-based", "design_in_all_cases": "route oral", "conditions_in_all_cases": "in vivo, 336 h", "key": {"[1]": {"test_system": "Homo sapiens", "assay": "Toxicity in patient with mucormycosis assessed as creatinine level at 5 to 20 mg/kg/day, po for 14 days (reference value: 1.6 mg/dl)", "outline": "(§1)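 Open-label deferasirox given to patients with mucormycosis. One patient with coexisting hepatic disease received 5 mg/kg of body weight/day for 20 days. Laboratory values were reported as medians (interquartile range) at diagnosis, at start of deferasirox, at end of deferasirox, and at a final time point.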"}, "[2]": {"test_system": "Homo sapiens", "assay": "Toxicity in patient with mucormycosis assessed as blood urea nitrogen level at 5 to 20 mg/kg/day, po for 14 days (reference value: 34 mg/dl)", "outline": "as §1"}, "[3]": {"test_system": "Homo sapiens", "assay": "Toxicity in patient with mucormycosis assessed as aspartate transaminase level at 5 to 20 mg/kg/day, po for 14 days (reference value: 27 U/l)", "outline": "as §1"}, "[4]": {"test_system": "Homo sapiens", "assay": "Toxicity in patient with mucormycosis assessed as alkaline phosphatase level at 5 to 20 mg/kg/day, po for 14 days (reference value: 126 U/l)", "outline": "as §1"}, "[5]": {"test_system": "Homo sapiens", "assay": "Toxicity in patient with mucormycosis assessed as total bilirubin level at 5 to 20 mg/kg/day, po for 14 days (reference value: 0.8 mg/dl)", "outline": "as §1"}, "[6]": {"test_system": "Homo sapiens", "assay": "Toxicity in patient with mucormycosis assessed as WBC count at 5 to 20 mg/kg/day, po for 14 days (reference value: 8.1/uL)", "outline": "as §1"}, "[7]": {"test_system": "Homo sapiens", "assay": "Toxicity in patient with mucormycosis assessed as absolute neutrophil count at 5 to 20 mg/kg/day, po for 14 days (reference value: 5.2/uL)", "outline": "as §1"}, "[8]": {"test_system": "Homo sapiens", "assay": "Toxicity in patient with mucormycosis assessed as hemoglobin level at 5 to 20 mg/kg/day, po for 14 days (reference value: 9 mg/dl)", "outline": "as §1"}, "[9]": {"test_system": "Homo sapiens", "assay": "Toxicity in patient with mucormycosis assessed as platelet count at 5 to 20 mg/kg/day, po for 14 days (reference value: 217/uL)", "outline": "as §1"}, "[10]": {"test_system": "Homo sapiens", "assay": "Toxicity in patient with mucormycosis assessed as glucose level at 5 to 20 mg/kg/day, po for 14 days (reference value: 131 mg/dl)", "outline": "as §1"}, "[11]": {"test_system": "Homo sapiens", "assay": "Toxicity in patient with mucormycosis assessed as alanine transaminase level at 5 to 20 mg/kg/day, po for 14 days (reference value: 21 U/l)", "outline": "as §1"}}, "data": [{"smiles": "O=C(O)c1ccc(-n2nc(-c3ccccc3O)nc2-c2ccccc2O)cc1", "note": "[DEFERASIROX]", "values": [{"measurement": "Activity", "setting": "[1]", "result": 1.9, "unit": "mg/dL"}, {"measurement": "Activity", "setting": "[2]", "result": 43, "unit": "mg/dL"}, {"measurement": "Activity", "setting": "[3]", "result": 28, "unit": "U/L"}, {"measurement": "Activity", "setting": "[4]", "result": 314, "unit": "U/L"}, {"measurement": "Activity", "setting": "[5]", "result": 0.6, "unit": "mg/dL"}, {"measurement": "Activity", "setting": "[6]", "result": "10.8 10^3 cells/µL"}, {"measurement": "Activity", "setting": "[7]", "result": "5.4 10^3 cells/µL"}, {"measurement": "Activity", "setting": "[8]", "result": 9, "unit": "g/dL"}, {"measurement": "Activity", "setting": "[9]", "result": "199 10^3 cells/µL"}, {"measurement": "Activity", "setting": "[10]", "result": 104, "unit": "mg/dL"}, {"measurement": "Activity", "setting": "[11]", "result": 49, "unit": "U/L"}]}]}
